A short description of data set [1]: Half-life for disappearance of compound from rat 10% brain homogenate. It counts as ADME. The method, boiled down:
(§1)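 Freshly collected whole blood, or 10% w/v brain homogenate in pH 7.4 phosphate buffer (ionic strength 0.15), was prewarmed to 37 °C. Compound was spiked from an 8 mM DMSO stock to 40 µM final. Timed samples were quenched in 8% DMSO/acetonitrile, centrifuged, filtered and analyzed by reversed-phase C8 HPLC with UV detection. K came from linear regression of log peak height versus time, with t1/2 derived from it. Values are mean ± SE of three determinations in different animal samples.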

For data set [2], the species on record is Oryctolagus cuniculus. The experiment in a line: Pseudo first-order rate constant (K) for disappearance of compound from rabbit 10% brain homogenate. It counts as ADME. In a few lines: (§2)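 Freshly collected whole blood (rat trunk blood; rabbit) or 10% w/v brain homogenate made in pH 7.4 phosphate buffer (μ = 0.15), prewarmed to 37 °C. Compound added from 8 mM DMSO stock to a final 40 μM. Timed 0.3 mL samples were quenched in 8% DMSO/acetonitrile, centrifuged, filtered and analysed by reversed-phase C8 HPLC-UV. K came from linear regression of log peak height versus time; n=3 animal samples.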

Data set [3] is filed under the species Rattus norvegicus. In words: Pseudo first-order rate constant (K) for disappearance of compound from rat 10% brain homogenate. It counts as ADME. The method, boiled down:
as §2

Data set [4] is described as follows: Half-life for disappearance of compound from rabbit 10% brain homogenate. It counts as ADME, Oryctolagus cuniculus. In a few lines:
as §1

The nature of data set [5]: Half-life for disappearance of compound from rabbit whole blood. It counts as ADME, organism-based, Oryctolagus cuniculus. The method, boiled down: as §1
A short description of data set [6]: Half-life for disappearance of compound from rat whole blood. The class given is ADME, organism-based. In a few lines:
as §1

Data set [7] can be described thus: Pseudo first-order rate constant (K) for disappearance of compound from rat whole blood. It counts as ADME, tissue-based. In a few lines:
as §2

The next data set is filed under the species Homo sapiens. In words: Pseudo first-order rate constant (K) for disappearance of compound from human whole blood. It counts as ADME, organism-based. In a few lines: as §1
The species named for another data set is Canis familiaris. The experiment in a line: Pseudo first-order rate constant (K) for disappearance of compound from dog whole blood. The class given is ADME, organism-based, Canis lupus familiaris. In a few lines: as §1
The nature of data set [8]: Half-life for disappearance of compound from dog whole blood. It counts as ADME, organism-based, Canis lupus familiaris. In a few lines:
as §1

Data set [9] is described as follows: Half-life for disappearance of compound from human whole blood. The class given is ADME, organism-based. The method, boiled down:
as §1

The species entered for data set [10] is Oryctolagus cuniculus. The experiment in a line: Pseudo first-order rate constant (K) for disappearance of compound from rabbit whole blood. It counts as ADME, organism-based. The method, boiled down: as §2
In data set [11] the test system is Rattus norvegicus. In words: Concentration of compound in rat blood after intravenous injection of 20 mg/kg benzyl-penicillin after 10 min. It counts as functional, organism-based. The arrangement: dose 20 mg/kg. In a few lines:
(§3)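 Male Sprague-Dawley rats (200-250 g), conscious, received 60 µmol/kg (equimolar to 20 mg/kg benzylpenicillin) by tail-vein injection. Benzylpenicillin K was given in water/ethanol/propylene glycol, and the delivery systems in ethanol:propylene glycol 7:3, at 20 mg/mL. Rats were decapitated at set times (4-6 per point), with trunk blood heparinized and brain, kidney, liver and lung frozen. Benzylpenicillin was measured by disk microbioassay (Bacillus subtilis ATCC 6633) after >5-volume sterile-water dilution or homogenization, against matrix calibration curves; assay limit 0.05 µg/mL.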

Data set [12] has as its system Rattus norvegicus. In words: Concentration of compound in rat blood after intravenous injection of 20 mg/kg benzyl-penicillin after 60 min. The class given is functional, organism-based. Further details: dose 20 mg/kg. The method, boiled down: as §3
For data set [13], the system named is Rattus norvegicus. The experiment in a line: Concentration of compound in rat blood after intravenous injection of 20 mg/kg benzyl-penicillin after 40 min. It counts as functional, organism-based. The arrangement: dose 20 mg/kg. The method, boiled down:
as §3

Data set [14] relates to Rattus norvegicus. The experiment in a line: Concentration of compound in rat brain after intravenous injection of 20 mg/kg benzyl-penicillin after 10 min. The class given is functional, organism-based. Further details: dose 20 mg/kg. In a few lines:
as §3

Data set [15] deals with Rattus norvegicus. In words: Concentration of compound in rat brain after intravenous injection of 20 mg/kg benzyl-penicillin after 20 min;Below detection limit. The arrangement: dose 20 mg/kg. The class given is functional, organism-based. In a few lines:
as §3

Data set [16] concerns Rattus norvegicus. In words: Concentration of compound in rat blood after intravenous injection of 20 mg/kg benzyl-penicillin after 3 min. It counts as functional, organism-based. Further details: dose 20 mg/kg. In a few lines:
as §3

Data set [17] relates to Rattus norvegicus. In words: Concentration of compound in rat blood after intravenous injection of 20 mg/kg benzyl-penicillin after 1 min. The class given is functional, organism-based. Further details: dose 20 mg/kg. In a few lines:
as §3

For data set [18], the system named is Rattus norvegicus. The experiment in a line: Concentration of compound in rat brain after intravenous injection of 20 mg/kg benzyl-penicillin after 1 min. Further details: dose 20 mg/kg. The class given is functional, organism-based. In a few lines: as §3
The test system of data set [19] is Rattus norvegicus. In words: Concentration of compound in rat blood after intravenous injection of 20 mg/kg benzyl-penicillin after 5 min. The class given is functional, organism-based. The arrangement: dose 20 mg/kg. The method, boiled down: as §3
In data set [20] the test system is Rattus norvegicus. The experiment in a line: Concentration of compound in rat brain after intravenous injection of 20 mg/kg benzyl-penicillin after 5 min. The class given is functional, organism-based. The arrangement: dose 20 mg/kg. The method, boiled down:
as §3

Data set [21] concerns Rattus norvegicus. The experiment in a line: Concentration of compound in rat brain after intravenous injection of 20 mg/kg benzyl-penicillin after 3 min. It counts as functional, organism-based. The arrangement: dose 20 mg/kg. In a few lines:
as §3

For data set [22], the system named is Rattus norvegicus. The experiment in a line: Concentration of compound in rat brain after intravenous injection of 20 mg/kg benzyl-penicillin after 40 min;Below detection limit. The arrangement: dose 20 mg/kg. The class given is functional, organism-based. The method, boiled down: as §3
For data set [23], the system named is Rattus norvegicus. In words: Concentration of compound in rat brain after intravenous injection of 20 mg/kg benzyl-penicillin after 60 min;Below detection limit. It counts as functional, organism-based. The arrangement: dose 20 mg/kg. In a few lines:
as §3

Data set [24] deals with Rattus norvegicus. The experiment in a line: Concentration of compound in rat blood after intravenous injection of 20 mg/kg benzyl-penicillin after 20 min. The arrangement: dose 20 mg/kg. It counts as functional, organism-based. In a few lines:
as §3

Consider `C[n+]1cccc(C(=O)OCOC(=O)C2N3C(=O)C(NC(=O)Cc4ccccc4)C3SC2(C)C)c1.[I-]` (centres undefined), for which the half-life in data set [1] was found to be 0.6 min; in data set [4] it was 0.5 min. The K in the data set listed under Oryctolagus cuniculus [2] worked out at 1.366 min⁻¹; in the data set listed under Rattus norvegicus [3], 0.949 min⁻¹.

Consider `C[n+]1cccc(C(=O)OCCOC(=O)C2N3C(=O)C(NC(=O)Cc4ccccc4)C3SC2(C)C)c1.[I-]` (centres undefined), for which the half-life in data set [1] was 28.2 min; in [5], 2 min; in data set [6], 1.6 min; in data set [4], 16.7 min; in [8], 11.5 min; in data set [9] it was 6.7 min. Besides, the K in the data set listed under Oryctolagus cuniculus [2] is 0.043 min⁻¹; in data set [7] it was 0.435 min⁻¹; in the data set listed under Rattus norvegicus [3] it was 0.025 min⁻¹; in the data set listed under Homo sapiens, 0.105 min⁻¹; in the data set listed under Canis familiaris it was 0.061 min⁻¹; in the data set listed under Oryctolagus cuniculus [10], 0.33 min⁻¹.

Take `C[n+]1cccc(C(=O)NCCOC(=O)C2N3C(=O)C(NC(=O)Cc4ccccc4)C3SC2(C)C)c1.[I-]` (centres undefined): the half-life in data set [1] was found to be 92.1 min; in data set [5], 3 min; in data set [6], 1.9 min; in data set [4], 23.4 min; in [8], 14.5 min; in data set [9] it was 9.1 min. For the same molecule, the K amounted to 0.03 min⁻¹ in the data set filed under Oryctolagus cuniculus [2]; 0.362 min⁻¹ in [7]; 0.008 min⁻¹ in the data set listed under Rattus norvegicus [3]; 0.078 min⁻¹ in the data set filed under Homo sapiens; 0.048 min⁻¹ in the data set listed under Canis familiaris; 0.23 min⁻¹ in the data set listed under Oryctolagus cuniculus [10].

Regarding `CN1C=CCC(C(=O)NCCOC(=O)C2N3C(=O)C(NC(=O)Cc4ccccc4)C3SC2(C)C)=C1` (centres undefined), the half-life in data set [1] turned out to be 5.7 min; in data set [5] it was 1.3 min; in data set [6], 0.3 min; in data set [4], 4.6 min; in data set [8] it was 5.7 min; in data set [9], 19.4 min. The Concentration in the data set on Rattus norvegicus [11] was 4.9 µg/mL; in the data set on Rattus norvegicus [12], 0.2 µg/mL; in the data set with Rattus norvegicus [13] it was 0.3 µg/mL; in the data set with Rattus norvegicus [14], 0.1 µg/mL; in the data set with Rattus norvegicus [15], “Below limit of detection”; in the data set on Rattus norvegicus [16], 7.3 µg/mL. Further, the Concentration in the data set with Rattus norvegicus [17] is 5 µg/mL; in the data set on Rattus norvegicus [18] it was 0.2 µg/mL; in the data set on Rattus norvegicus [19], 3.8 µg/mL; in the data set on Rattus norvegicus [20], 0.2 µg/mL; in the data set on Rattus norvegicus [21], 0.3 µg/mL; in the data set with Rattus norvegicus [22], “Below limit of detection”. Moreover, the figures for the Concentration result in the data set on Rattus norvegicus [23] and with Rattus norvegicus [24] were “Below limit of detection” and 0.8 µg/mL, respectively. The K in the data set filed under Oryctolagus cuniculus [2] turned out to be 0.152 min⁻¹; in data set [7], 2.712 min⁻¹; in the data set filed under Rattus norvegicus [3], 0.125 min⁻¹; in the data set listed under Homo sapiens, 0.037 min⁻¹; in the data set filed under Canis familiaris it was 0.123 min⁻¹; in the data set filed under Oryctolagus cuniculus [10], 0.553 min⁻¹.

The half-life is the time needed for the level to fall by half in the phase considered. High values mean slow loss, low ones fast loss.

Source of the values: ChEMBL document CHEMBL1124553, “Brain-specific chemical delivery systems for beta-lactam antibiotics. In vitro and in vivo studies of some dihydropyridine and dihydroisoquinoline derivatives of benzylpenicillin in rats” (J Med Chem, 1989).
